{"source": "ChEMBL document CHEMBL5120856", "about": "“New salicylic acid derivatives, double inhibitors of glycolate oxidase and lactate dehydrogenase, as effective agents decreasing oxalate production” (Eur J Med Chem, 2022)", "key": {"2-Hydroxyacid oxidase 1 [1]": {"molecular_target": "T1, 2-Hydroxyacid oxidase 1 (Mus musculus, UniProt Q9WU19)", "T1 sequence (Q9WU19 whole entry)": "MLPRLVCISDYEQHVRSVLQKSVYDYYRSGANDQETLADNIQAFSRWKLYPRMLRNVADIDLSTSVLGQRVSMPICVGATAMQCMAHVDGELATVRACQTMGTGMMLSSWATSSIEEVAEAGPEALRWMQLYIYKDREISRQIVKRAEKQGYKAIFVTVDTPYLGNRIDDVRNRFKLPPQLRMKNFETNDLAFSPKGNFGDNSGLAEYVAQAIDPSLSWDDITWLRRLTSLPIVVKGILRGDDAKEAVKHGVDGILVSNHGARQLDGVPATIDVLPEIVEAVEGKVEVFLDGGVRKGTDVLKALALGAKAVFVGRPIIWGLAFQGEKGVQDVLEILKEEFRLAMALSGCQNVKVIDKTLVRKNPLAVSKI", "test": "Inhibition of N-terminal His-tagged mouse recombinant glycolate oxidase expressed in Escherichia coli BL21 (DE3) cells using glycolate as substrate preincubated for 10 mins followed by substrate addition and measured after 10 mins by Amplex red and horseradish peroxidase based fluorescence assay"}, "[2]": {"molecular_target": "L-lactate dehydrogenase A chain (Homo sapiens, UniProt P00338)", "test": "Inhibition of human recombinant LDHA using pyruvate as substrate preincubated for 10 mins followed by substrate addition and measured every 60 sec for 10 mins in the presence of NADH by fluorescence assay"}, "2-Hydroxyacid oxidase 1 [3]": {"molecular_target": "T2, 2-Hydroxyacid oxidase 1 (Homo sapiens, UniProt Q9UJM8)", "T2 sequence (Q9UJM8 whole entry)": "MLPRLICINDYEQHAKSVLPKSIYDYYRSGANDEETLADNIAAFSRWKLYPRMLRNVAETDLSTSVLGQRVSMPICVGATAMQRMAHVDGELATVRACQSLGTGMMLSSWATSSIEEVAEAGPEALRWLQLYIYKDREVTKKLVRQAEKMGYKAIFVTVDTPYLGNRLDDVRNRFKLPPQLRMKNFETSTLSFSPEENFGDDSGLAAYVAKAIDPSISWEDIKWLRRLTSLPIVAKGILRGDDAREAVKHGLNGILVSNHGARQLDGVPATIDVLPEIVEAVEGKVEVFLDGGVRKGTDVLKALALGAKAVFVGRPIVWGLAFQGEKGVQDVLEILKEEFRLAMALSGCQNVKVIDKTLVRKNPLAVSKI", "test": "Non-competitive mixed inhibition of N-terminal His-tagged human recombinant glycolate oxidase expressed in Escherichia coli BL21 (DE3) cells assessed as inhibition constant using varying concentration of glycolate as substrate measured every 60 sec for 15 mins by Amplex red and horseradish peroxidase based fluorescence assay"}, "[4]": {"molecular_target": "T3, 2-Hydroxyacid oxidase 1 (Homo sapiens) (UniProt Q9UJM8)", "T3 sequence (whole entry)": "T2 sequence (Q9UJM8 whole entry)", "test": "Reversible inhibition of N-terminal His-tagged human recombinant glycolate oxidase expressed in Escherichia coli BL21 (DE3) cells assessed as enzyme recovery using glycolate as substrate at 100 times of IC50 concentration preincubated for 30 mins followed by substrate addition and measured every 60 sec for 15 mins by jump-dilution based Amplex red and horseradish peroxidase fluorescence assay", "conditions": "time 45.0 min"}, "[5]": {"molecular_target": "L-lactate dehydrogenase B chain (Homo sapiens, UniProt P07195)", "sequence (P07195 whole entry)": "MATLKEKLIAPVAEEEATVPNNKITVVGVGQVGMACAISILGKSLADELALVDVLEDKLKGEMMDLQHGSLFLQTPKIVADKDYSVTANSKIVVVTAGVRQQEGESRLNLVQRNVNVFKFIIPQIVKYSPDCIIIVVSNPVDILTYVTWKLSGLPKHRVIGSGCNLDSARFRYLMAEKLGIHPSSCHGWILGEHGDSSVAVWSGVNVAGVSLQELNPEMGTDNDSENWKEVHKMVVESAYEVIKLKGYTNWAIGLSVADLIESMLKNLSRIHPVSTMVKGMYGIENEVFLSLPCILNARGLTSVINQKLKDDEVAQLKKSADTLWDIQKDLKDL", "test": "Non-competitive inhibition of human recombinant LDHB assessed as inhibition constant using varying concentration of pyruvate as substrate preincubated for 10 mins followed by substrate addition and measured every 60 sec for 10 mins in the presence of NADH by fluorescence assay"}, "Homo sapiens": {"organism": "Homo sapiens", "test": "Ratio of Ki for Non-competitive inhibition of human recombinant LDHB to Ki for non-competitive inhibition of human recombinant LDHA"}, "[6]": {"molecular_target": "T3, 2-Hydroxyacid oxidase 1 (Homo sapiens)", "test": "Non-competitive mixed inhibition of N-terminal His-tagged human recombinant glycolate oxidase expressed in Escherichia coli BL21 (DE3) cells assessed as decrease in Vmax with increase in apparent Km using glycolate as substrate upto 60 microM"}, "Hepatocyte [7]": {"tested_on": "Hepatocyte", "test": "Inhibition of GO/LDHA in hyperoxaluric-primary hepatocyte isolated from Grhpr-knockdown PH2 C57BL/6 mouse assessed as relative oxalate output at 10 uM measured at 24 hrs in the presence of glycolate relative to control", "type": "cell-based", "procedure,_shortened": "(§1)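 Grhpr-/- mouse primary hepatocytes cultured with 10 mM glycolate, inhibitor at 10 μM; extracellular oxalate determined colorimetrically at 24 and 48 h post-treatment, expressed relative to untreated medium (RO); negative RO means below detection limit; three/four replicates, mean ± SD.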"}, "Hepatocyte [8]": {"tested_on": "Hepatocyte", "test": "Inhibition of GO/LDHA in hyperoxaluric-primary hepatocyte isolated from Grhpr-knockdown PH2 C57BL/6 mouse assessed as relative oxalate output at 10 uM measured at 48 hrs in the presence of glycolate relative to control", "type": "cell-based", "procedure,_shortened": "as §1"}, "Hepatocyte [9]": {"tested_on": "Hepatocyte", "test": "Inhibition of GO/LDHA in hyperoxaluric-primary hepatocyte isolated from Hoga1-knockdown PH3 C57BL/6 mouse assessed as relative oxalate output at 10 uM measured at 24 hrs in the presence of hydroxyproline relative to control", "type": "cell-based", "procedure,_shortened": "(§2)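 Hoga1-/- mouse primary hepatocytes challenged with 10 mM hydroxyproline, inhibitor 10 μM; extracellular oxalate measured by colorimetric kit 24 and 48 h after dosing, given as ratio to oxalate without inhibitor; negative values are below detection limit; mean of three/four replicates ± SD.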"}, "Hepatocyte [10]": {"tested_on": "Hepatocyte", "test": "Inhibition of GO/LDHA in hyperoxaluric-primary hepatocyte isolated from Hoga1-knockdown PH3 C57BL/6 mouse assessed as relative oxalate output at 10 uM measured at 48 hrs in the presence of hydroxyproline relative to control", "type": "cell-based", "procedure,_shortened": "as §2"}, "Hepatocyte [11]": {"tested_on": "Hepatocyte", "test": "Cytotoxicity against hyperoxaluric-primary hepatocyte isolated from Grhpr-knockdown PH2 C57BL/6 mouse assessed as cell death at 10 uM by MTS assay", "type": "toxicity, cell-based", "conditions": "hepatocytes, Grhpr-knockdown PH2 (primary hyperoxaluria type 2)", "procedure,_shortened": "(§3)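 Primary hepatocytes from Agxt1-/- (PH1, 5 mM glycolate), Grhpr-/- (PH2, 10 mM glycolate) or Hoga1-/- (PH3, 10 mM hydroxyproline) mice, incubated with inhibitor at 10 μM; viability followed through the oxalate assay by MTS tetrazolium method.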"}, "Hepatocyte [12]": {"tested_on": "Hepatocyte", "test": "Cytotoxicity against hyperoxaluric-primary hepatocyte isolated from Agxt1-knockdown PH1 C57BL/6 mouse assessed as cell death at 10 uM by MTS assay", "type": "toxicity, cell-based", "conditions": "hepatocytes, Agxt1-knockdown PH1, 10 µM", "procedure,_shortened": "as §3"}, "HEK293": {"tested_on": "HEK293", "test": "Cytotoxicity against HEK293 cells assessed as reduction in cell viability upto 50 uM measured after 48 hrs by MTT assay", "type": "toxicity, cell-based", "conditions": "human, hek293, 48 h"}}, "note": "The source made the active and inactive calls. The calls are words filed in the database; no cut-off is given here."}
{"smiles": "N.N.O=C(O)c1cc(-c2ccc(CN(Cc3ccccc3)Cc3ccc(-c4ccc(O)c(C(=O)O)c4)o3)o2)ccc1O", "values": [{"measurement": "IC50", "setting": "2-Hydroxyacid oxidase 1 [1]", "value": 1800, "unit": "nM"}, {"measurement": "IC50", "setting": "[2]", "value": 400, "unit": "nM"}, {"measurement": "Ki", "setting": "2-Hydroxyacid oxidase 1 [3]", "value": 2300, "unit": "nM"}, {"measurement": "inhibition", "setting": "[4]", "value": "Active"}, {"measurement": "Ki", "setting": "[5]", "value": 700, "unit": "nM"}, {"measurement": "Ratio", "setting": "Homo sapiens", "value": 8}, {"measurement": "inhibition", "setting": "[6]", "value": "Active"}, {"measurement": "fold change (FC)", "setting": "Hepatocyte [7]", "value": 0.59}, {"measurement": "fold change (FC)", "setting": "Hepatocyte [8]", "value": 0.76}, {"measurement": "fold change (FC)", "setting": "Hepatocyte [9]", "value": 0.41}, {"measurement": "fold change (FC)", "setting": "Hepatocyte [10]", "value": 0.47}, {"measurement": "Activity", "setting": "Hepatocyte [11]", "value": "Non-Toxic"}, {"measurement": "Activity", "setting": "Hepatocyte [12]", "value": "Non-Toxic"}, {"measurement": "Activity", "setting": "HEK293", "value": "Non-Toxic"}]}
